Results taken from ChEMBL document CHEMBL1926550, “Synthesis and antibacterial activity of naphthyridone derivatives containing mono/difluoro-methyloxime pyrrolidine scaffolds” (2012).
In brackets after ≈: the same amount, converted by molar mass.

Each compound was assayed on Escherichia coli (assay: Antibacterial activity against Escherichia coli 09-1 after 18 hrs by two fold serial dilution method). Settings: 09-1, 18 h.
Format: functional
Summary of the method: (§1)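 Agar two-fold serial dilution in melted Mueller-Hinton agar, final concentrations 128 down to 0.008 μg/mL. Plates inoculated with 10⁴ cfu and incubated at 35 °C for 18 h. MIC taken as the lowest concentration giving no visible growth on the plate.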

| Compound | MIC [µg/mL] |
| --- | --- |
| CC1(CN)CN(c2ccc3c(=O)c(C(=O)O)cn(C4CC4)c3n2)C/C1=N\OCF (racemic) | > 128 |

Each compound was assayed on Staphylococcus aureus (assay: Antibacterial activity against methicillin-resistant Staphylococcus aureus 10-1 after 18 hrs by two fold serial dilution method). Settings: 10-1, 18 h.
Format: functional
Summary of the method: (§2)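 Agar two-fold serial dilution in melted Mueller-Hinton agar, 128 to 0.008 μg/mL. Plates inoculated with 10⁴ cfu, incubated 35 °C for 18 h. MIC taken as lowest concentration giving no visible growth on the plate.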

| Compound | MIC [µg/mL] |
| --- | --- |
| CC1(CN)CN(c2ccc3c(=O)c(C(=O)O)cn(C4CC4)c3n2)C/C1=N\OCF (racemic) | 128 (≈ 317 µM) |

Each compound was assayed on Klebsiella pneumoniae (assay: Antibacterial activity against Klebsiella pneumoniae 10-3 after 18 hrs by two fold serial dilution method). Settings: 10-3, 18 h.
Format: functional
Summary of the method: as §1

| Compound | MIC [µg/mL] |
| --- | --- |
| CC1(CN)CN(c2ccc3c(=O)c(C(=O)O)cn(C4CC4)c3n2)C/C1=N\OCF (racemic) | 2 (≈ 4.96 µM) |

The compounds below were run on Staphylococcus aureus (assay: Antibacterial activity against methicillin-resistant Staphylococcus aureus 10-3 after 18 hrs by two fold serial dilution method). Settings: 10-3, 18 h.
Format: functional
Summary of the method: as §2

| Compound | MIC [µg/mL] |
| --- | --- |
| CC1(CN)CN(c2ccc3c(=O)c(C(=O)O)cn(C4CC4)c3n2)C/C1=N\OCF (racemic) | 128 (≈ 317 µM) |

What follows are compounds tested on Staphylococcus epidermidis (assay: Antibacterial activity against methicillin-sensitive Staphylococcus epidermidis 10-1 after 18 hrs by two fold serial dilution method). Settings: 10-1, 18 h.
Format: functional
Summary of the method: as §1

| Compound | MIC [µg/mL] |
| --- | --- |
| CC1(CN)CN(c2ccc3c(=O)c(C(=O)O)cn(C4CC4)c3n2)C/C1=N\OCF (racemic) | 4 (≈ 9.92 µM) |

Each compound was assayed on Staphylococcus aureus (assay: Antibacterial activity against methicillin-sensitive Staphylococcus aureus 10-3 after 18 hrs by two fold serial dilution method). Settings: 10-3, 18 h.
Format: functional
Summary of the method: as §1

| Compound | MIC [µg/mL] |
| --- | --- |
| CC1(CN)CN(c2ccc3c(=O)c(C(=O)O)cn(C4CC4)c3n2)C/C1=N\OCF (racemic) | 0.015 (≈ 0.0372 µM) |

These compounds were tested on Escherichia coli (assay: Antibacterial activity against Escherichia coli ATCC 25922 after 18 hrs by two fold serial dilution method). Settings: ATCC 25922, 18 h.
Format: functional
Summary of the method: as §1

| Compound | MIC [µg/mL] |
| --- | --- |
| CC1(CN)CN(c2ccc3c(=O)c(C(=O)O)cn(C4CC4)c3n2)C/C1=N\OCF (racemic) | 0.015 (≈ 0.0372 µM) |

What follows are compounds tested on Pseudomonas aeruginosa (assay: Antibacterial activity against Pseudomonas aeruginosa ATCC 27853 after 18 hrs by two fold serial dilution method). Settings: ATCC 27853, 18 h.
Format: functional
Summary of the method: as §1

| Compound | MIC [µg/mL] |
| --- | --- |
| CC1(CN)CN(c2ccc3c(=O)c(C(=O)O)cn(C4CC4)c3n2)C/C1=N\OCF (racemic) | 1 (≈ 2.48 µM) |

Each compound was assayed on Klebsiella pneumoniae (assay: Antibacterial activity against Klebsiella pneumoniae 10-1 after 18 hrs by two fold serial dilution method). Settings: 10-1, 18 h.
Format: functional
Summary of the method: as §1

| Compound | MIC [µg/mL] |
| --- | --- |
| CC1(CN)CN(c2ccc3c(=O)c(C(=O)O)cn(C4CC4)c3n2)C/C1=N\OCF (racemic) | 0.25 (≈ 0.62 µM) |

Each compound was assayed on Escherichia coli (assay: Antibacterial activity against Escherichia coli 09-3 after 18 hrs by two fold serial dilution method). Settings: 09-3, 18 h.
Format: functional
Summary of the method: as §1

| Compound | MIC [µg/mL] |
| --- | --- |
| CC1(CN)CN(c2ccc3c(=O)c(C(=O)O)cn(C4CC4)c3n2)C/C1=N\OCF (racemic) | > 128 |

The compounds below were run on Klebsiella pneumoniae (assay: Antibacterial activity against Klebsiella pneumoniae 09-2 after 18 hrs by two fold serial dilution method). Settings: 09-2, 18 h.
Format: functional
Summary of the method: as §1

| Compound | MIC [µg/mL] |
| --- | --- |
| CC1(CN)CN(c2ccc3c(=O)c(C(=O)O)cn(C4CC4)c3n2)C/C1=N\OCF (racemic) | > 128 |

The compounds below were run on Enterococcus faecalis (assay: Antibacterial activity against Enterococcus faecalis 09-2 after 18 hrs by two fold serial dilution method). Settings: 09-2, 18 h.
Format: functional
Summary of the method: as §1

| Compound | MIC [µg/mL] |
| --- | --- |
| CC1(CN)CN(c2ccc3c(=O)c(C(=O)O)cn(C4CC4)c3n2)C/C1=N\OCF (racemic) | 0.015 (≈ 0.0372 µM) |

What follows are compounds tested on Staphylococcus aureus (assay: Antibacterial activity against methicillin-sensitive Staphylococcus aureus 10-4 after 18 hrs by two fold serial dilution method). Settings: 10-4, 18 h.
Format: functional
Summary of the method: as §1

| Compound | MIC [µg/mL] |
| --- | --- |
| CC1(CN)CN(c2ccc3c(=O)c(C(=O)O)cn(C4CC4)c3n2)C/C1=N\OCF (racemic) | 0.015 (≈ 0.0372 µM) |

What follows are compounds tested on Enterococcus faecium (assay: Antibacterial activity against Enterococcus faecium 09-3 after 18 hrs by two fold serial dilution method). Settings: 09-3, 18 h.
Format: functional
Summary of the method: as §1

| Compound | MIC [µg/mL] |
| --- | --- |
| CC1(CN)CN(c2ccc3c(=O)c(C(=O)O)cn(C4CC4)c3n2)C/C1=N\OCF (racemic) | 2 (≈ 4.96 µM) |

What follows are compounds tested on Escherichia coli (assay: Antibacterial activity against Escherichia coli 10-3 after 18 hrs by two fold serial dilution method). Settings: 10-3, 18 h.
Format: functional
Summary of the method: as §1

| Compound | MIC [µg/mL] |
| --- | --- |
| CC1(CN)CN(c2ccc3c(=O)c(C(=O)O)cn(C4CC4)c3n2)C/C1=N\OCF (racemic) | 128 (≈ 317 µM) |

The compounds below were run on Escherichia coli (assay: Antibacterial activity against Escherichia coli 09-2 after 18 hrs by two fold serial dilution method). Settings: 09-2, 18 h.
Format: functional
Summary of the method: as §1

| Compound | MIC [µg/mL] |
| --- | --- |
| CC1(CN)CN(c2ccc3c(=O)c(C(=O)O)cn(C4CC4)c3n2)C/C1=N\OCF (racemic) | > 128 |

The compounds below were run on Staphylococcus epidermidis (assay: Antibacterial activity against methicillin-resistant Staphylococcus epidermidis 10-2 after 18 hrs by two fold serial dilution method). Settings: 10-2, 18 h.
Format: functional
Summary of the method: as §2

| Compound | MIC [µg/mL] |
| --- | --- |
| CC1(CN)CN(c2ccc3c(=O)c(C(=O)O)cn(C4CC4)c3n2)C/C1=N\OCF (racemic) | 8 (≈ 19.8 µM) |

The compounds below were run on Enterococcus faecalis (assay: Antibacterial activity against Enterococcus faecalis 09-1 after 18 hrs by two fold serial dilution method). Settings: 09-1, 18 h.
Format: functional
Summary of the method: as §1

| Compound | MIC [µg/mL] |
| --- | --- |
| CC1(CN)CN(c2ccc3c(=O)c(C(=O)O)cn(C4CC4)c3n2)C/C1=N\OCF (racemic) | 32 (≈ 79.3 µM) |

What follows are compounds tested on Escherichia coli (assay: Antibacterial activity against Escherichia coli 10-2 after 18 hrs by two fold serial dilution method). Settings: 10-2, 18 h.
Format: functional
Summary of the method: as §1

| Compound | MIC [µg/mL] |
| --- | --- |
| CC1(CN)CN(c2ccc3c(=O)c(C(=O)O)cn(C4CC4)c3n2)C/C1=N\OCF (racemic) | 1 (≈ 2.48 µM) |
